According to ChEMBL document CHEMBL1781927, “Highly selective c-Jun N-terminal kinase (JNK) 3 inhibitors with in vitro CNS-like pharmacokinetic properties II. Central core replacement” (Bioorg Med Chem Lett, 2011):
Values after ≈ are worked out from the molar mass of the structure shown.

Experiments:
[1] = biological target: Mitogen-activated protein kinase 9 (Homo sapiens, UniProt P45984); experiment: Inhibition of JNK2 by TR-FRET assay
Method in brief: (§1)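 IC50s were determined at a single fixed ATP concentration, and each value is the mean of at least three independent experiments.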

[2] = Solubility of the compound; assay type: physicochemical
[3] = biological target: Mitogen-activated protein kinase 10 (Homo sapiens, UniProt P53779); experiment: Inhibition of JNK3 by TR-FRET assay; method in brief: as §1
Chain of Mitogen-activated protein kinase 10 (P53779 whole entry): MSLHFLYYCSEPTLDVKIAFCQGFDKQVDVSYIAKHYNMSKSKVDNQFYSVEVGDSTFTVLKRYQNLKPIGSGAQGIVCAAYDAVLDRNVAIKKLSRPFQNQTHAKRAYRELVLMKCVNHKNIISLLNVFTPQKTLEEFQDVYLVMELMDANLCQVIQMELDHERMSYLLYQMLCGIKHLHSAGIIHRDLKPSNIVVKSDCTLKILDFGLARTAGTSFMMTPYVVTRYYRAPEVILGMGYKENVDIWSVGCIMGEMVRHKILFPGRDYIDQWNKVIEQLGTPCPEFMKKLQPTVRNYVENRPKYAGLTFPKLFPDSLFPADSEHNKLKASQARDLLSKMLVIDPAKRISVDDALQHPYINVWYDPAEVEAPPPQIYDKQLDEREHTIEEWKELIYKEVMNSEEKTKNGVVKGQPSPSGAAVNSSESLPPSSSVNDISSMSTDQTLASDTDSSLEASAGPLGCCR

[4] = biological target: Mitogen-activated protein kinase 8 (Homo sapiens, UniProt P45983); experiment: Inhibition of JNK1 by TR-FRET assay; method in brief: as §1
Chain of Mitogen-activated protein kinase 8 (P45983 whole entry): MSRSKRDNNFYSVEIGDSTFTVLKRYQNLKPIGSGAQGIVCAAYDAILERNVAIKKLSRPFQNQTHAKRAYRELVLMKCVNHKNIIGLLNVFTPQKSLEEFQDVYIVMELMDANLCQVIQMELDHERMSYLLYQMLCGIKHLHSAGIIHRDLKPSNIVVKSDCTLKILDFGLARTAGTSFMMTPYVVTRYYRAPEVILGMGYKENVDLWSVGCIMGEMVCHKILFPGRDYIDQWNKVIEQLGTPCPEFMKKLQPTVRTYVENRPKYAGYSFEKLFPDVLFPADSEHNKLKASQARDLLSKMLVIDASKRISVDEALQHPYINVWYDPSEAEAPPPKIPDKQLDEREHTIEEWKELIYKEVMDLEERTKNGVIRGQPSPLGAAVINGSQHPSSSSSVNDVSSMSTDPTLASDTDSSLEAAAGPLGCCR

[5] = Selectivity ratio of IC50 for JNK1 to IC50 for JNK3
[6] = Metabolic stability in human liver microsomes assessed as compound remaining after 60 mins in presence of UDPGA; assay type: ADME, Microsome; conditions: read-out: Stability
[7] = Oxidative metabolic stability in human liver microsomes assessed as compound remaining after 30 mins; assay type: ADME, Microsome; conditions: read-out: Stability
Method in brief: (§2)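 Liver microsomes, mouse or human, were incubated with the compound for 30 min under oxidative conditions. The read-out is the percent of parent compound remaining.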

[8] = Metabolic stability in mouse liver microsomes assessed as compound remaining after 60 mins in presence of UDPGA; assay type: ADME, Microsome; conditions: read-out: Stability
[9] = Oxidative metabolic stability in mouse liver microsomes assessed as compound remaining after 30 mins; assay type: ADME, Microsome; conditions: read-out: Stability; method in brief: as §2
[10] = Apparent permeability from apical to basolateral side in MDCK2 cells at 5 uM after 120 mins; assay type: ADME, cell-based, Canis lupus familiaris, MDCK-II; conditions: dog, MDCK

Chain of Mitogen-activated protein kinase 9 (P45984 whole entry): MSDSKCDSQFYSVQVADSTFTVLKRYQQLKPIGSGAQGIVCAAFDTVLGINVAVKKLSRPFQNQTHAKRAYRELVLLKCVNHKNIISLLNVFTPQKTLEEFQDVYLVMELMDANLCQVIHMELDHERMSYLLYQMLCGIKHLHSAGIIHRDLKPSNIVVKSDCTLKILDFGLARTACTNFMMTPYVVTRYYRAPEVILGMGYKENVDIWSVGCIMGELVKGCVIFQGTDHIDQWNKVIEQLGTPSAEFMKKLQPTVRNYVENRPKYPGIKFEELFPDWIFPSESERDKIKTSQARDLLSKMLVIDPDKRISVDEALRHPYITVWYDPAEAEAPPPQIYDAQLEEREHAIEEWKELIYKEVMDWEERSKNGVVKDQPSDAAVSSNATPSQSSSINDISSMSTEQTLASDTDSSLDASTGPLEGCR

Compound	IC50 [1] [µM]	solubility [2] [µM]	IC50 [3] [µM]	IC50 [4] [µM]	Ratio IC50 [5]	remaining at 1 h [6] [%]	remaining at 0.5 h [7] [%]	remaining at 1 h [8] [%]	remaining at 0.5 h [9] [%]	Papp A→B at 2 h, 5 µM [10] [×10⁻⁶ cm/s]
c1ccc2cc(-c3nn[nH]c3-c3ccncc3)ccc2c1	–	–	–	–	20	–	–	–	–	–
Cc1cc(-c2n[nH]c(=S)n2-c2cnc3ccccc3c2)ccn1	> 50	100 (≈ 31.9 µg/mL)	> 50	> 50	–	–	–	–	–	–
Clc1nnn(-c2ccncc2)c1-c1ccc2ccccc2c1	37.9	–	12.6	> 50	–	–	5	–	0	–
FC(F)(F)c1nnc(-c2ccncc2)n1-c1ccc2ccccc2c1	> 50	15 (≈ 5.1 µg/mL)	> 50	> 50	–	–	–	–	–	–
Clc1nnc(-c2ccncc2)n1-c1ccc2ccccc2c1	> 50	78 (≈ 23.9 µg/mL)	30.4	> 50	–	–	–	–	–	–
S=c1[nH]nc(-c2ccncc2)n1-c1cnc2ccccc2c1	> 50	100 (≈ 30.5 µg/mL)	> 50	> 50	–	–	–	–	–	–

Next, values leading:

IC50 [1] [µM]	solubility [2] [µM]	IC50 [3] [µM]	IC50 [4] [µM]	Ratio IC50 [5]	remaining at 1 h [6] [%]	remaining at 0.5 h [7] [%]	remaining at 1 h [8] [%]	remaining at 0.5 h [9] [%]	Papp A→B at 2 h, 5 µM [10] [×10⁻⁶ cm/s]	Compound
2.25	35 (≈ 13.1 µg/mL)	0.945	> 50	–	–	–	–	–	–	S=c1[nH]nc(-c2ccnc(NCC3CC3)c2)n1-c1ccc2ccccc2c1
34	65 (≈ 19.7 µg/mL)	14.9	> 50	–	–	–	–	–	–	N/N=c1\[nH]nc(-c2ccncc2)n1-c1ccc2ccccc2c1
0.504	100 (≈ 31.9 µg/mL)	1.03	24.3	–	–	–	–	–	–	Nc1cc(-c2n[nH]c(=S)n2-c2ccc3ccccc3c2)ccn1
18.6	–	4.81	> 50	–	78	12	90	0	37.9	c1ccc2cc(-c3cnnn3-c3ccncc3)ccc2c1
34.6	35 (≈ 11.3 µg/mL)	27.4	> 50	–	–	–	–	–	–	Fc1cnccc1-c1n[nH]c(=S)n1-c1ccc2ccccc2c1
6.39	–	1.91	> 50	–	–	18	–	0	–	c1ccc2cc(-n3ccnc3-c3ccncc3)ccc2c1
4.88	–	1.23	> 50	–	–	58	–	11	–	c1ccc2cc(-n3nccc3-c3ccncc3)ccc2c1
9.14	–	2.67	> 50	–	–	–	–	–	–	c1ccc2cc(-n3nncc3-c3ccncc3)ccc2c1
